Laboratory results taken from ChEMBL document CHEMBL3813653, “Disulfides with Anti-inflammatory Activity from the Brown Alga Dictyopteris membranacea” (J Nat Prod, 2016).
The source made the active and inactive calls. The rule behind the calls is not given here.

Columns and labels:
[1] = test system: Staphylococcus aureus; test: Antibacterial activity against Staphylococcus aureus EMRSA-15 after 18 hrs by serial dilution method; format: functional, organism-based
Outline: (§1)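 Strains grown on nutrient agar for 24 h at 37 °C. Compounds dissolved in DMSO and diluted in Mueller–Hinton broth to a 512 μg/mL starting concentration, then serially diluted in MHB with 10 mg/L Mg2+ and 20 mg/L Ca2+. Final inoculum 5 × 10^5 cfu/mL; 18 h, 37 °C. MIC is the lowest concentration with no growth, confirmed by MTT colour change. DMSO at most 3.125% v/v; triplicate.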

[2] = test system: Staphylococcus aureus; test: Antibacterial activity against Staphylococcus aureus SA1199B after 18 hrs by serial dilution method; format: functional, organism-based; outline: as §1
[3] = test system: Escherichia coli; test: Antibacterial activity against Escherichia coli NCTC 10418 after 18 hrs by serial dilution method; format: functional, organism-based; outline: as §1
[4] = test system: RAW264.7; test: Cytostatic activity against mouse RAW264.7 cells assessed as cell growth inhibition after 48 hrs by MTT assay; format: cell-based; conditions: raw264.7, 48 h
Outline: (§2)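 RAW 264.7 cells seeded, cultured overnight, and the seeded cell number measured before treatment as control. Cells exposed to various concentrations for 48 h, then MTT at 0.5 mg/mL […]. Cells lysed in 2-propanol with 0.4% HCl; absorbance read at 610 nm. OD normalized to control; one-way ANOVA.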

[5] = test system: RAW264.7; test: Antiinflammatory activity in mouse RAW264.7 cells assessed as inhibition of LPS-induced nitric oxide production at 10 ug/ml preincubated for 1 hr followed by LPS stimulation for 48 hrs by Griess assay; format: functional, cell-based
Outline: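 RAW 264.7 mouse macrophages in DMEM with 10% heat-inactivated FBS at 37 °C, 5% CO2. Compounds fixed at 10 μg/mL in Carbowax 400 (0.1% v/v final), added 1 h before 100 ng/mL LPS for 48 h. Nitrite in the supernatant measured by Griess reaction (540 nm) against a sodium nitrite standard curve. Controls: 0.1% Carbowax only.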

[6] = test system: RAW264.7; test: Antiinflammatory activity in mouse RAW264.7 cells assessed as inhibition of LPS-induced nitric oxide production preincubated for 1 hr followed by LPS stimulation for 48 hrs by Griess assay; format: functional, cell-based
Outline: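 Macrophage line RAW 264.7 pretreated 1 h with a range of concentrations (vehicle Carbowax 400, 0.1% v/v final), then given 100 ng/mL LPS for 48 h. Supernatant nitrite read by Griess reaction at 540 nm using a nitrite standard curve. NO normalized to Carbowax-only cells (100%); IC50 is the concentration giving 50% inhibition; four replicates, mean ± SD.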

[7] = test system: RAW264.7; test: Cytotoxicity against mouse RAW264.7 cells assessed as cell growth inhibition after 48 hrs by MTT assay; format: cell-based; conditions: raw264.7, 48 h; outline: as §2
[8] = test system: RAW264.7; test: Antiinflammatory activity in mouse RAW264.7 cells assessed as inhibition of LPS-induced nitric oxide production treated 1 hr before LPS challenge measured after 48 hrs by Griess reaction

## CCCCCCCCC(=O)CCSSCCC(=O)CCCCCCCC
[1]
  Activity: inactive
[2]
  Activity: inactive
[3]
  Activity: inactive

## CCCCCCCCC(=O)CCSSCCC(=O)CC(CCCCCC)SC (configuration not stated)
[4]
  growth inhibition (GI): Toxic
[1]
  Activity: inactive
[2]
  Activity: inactive
[5]
  inhibition: Active
[6]
  IC50: 3.8 µM
[3]
  Activity: inactive
[7]
  GI: > 45 µM

## CCCCCC/C=C/C(=O)CCSSCCC(=O)/C=C/CCCCCC
[1]
  Activity: inactive
[2]
  Activity: inactive
[3]
  Activity: inactive

## CCCCCC/C=C/C(=O)CCSSCCC(=O)CCCCCCCC
[1]
  Activity: inactive
[2]
  Activity: inactive
[3]
  Activity: inactive

## CCCCCCC1CC(=O)CCSS1 (configuration not stated)
[4]
  growth inhibition (GI): Toxic
[1]
  Activity: inactive
[2]
  Activity: inactive
[5]
  inhibition: Active
[6]
  IC50: 14.2 µM
[3]
  Activity: inactive
[7]
  GI: > 85 µM

## CCCCCC/C=C/C(=O)CCSSCCC(=O)CC(CCCCCC)SC (configuration not stated)
[1]
  Activity: inactive
[2]
  Activity: inactive
[3]
  Activity: inactive

## C=C([C@H]1CC[C@@](C)(O)[C@@H](Br)C1)[C@H]1[C@H](O)[C@@H]2[C@@H](CC[C@@]2(C)O)C1(C)C
[8]
  IC50: 2.2 µM
